Bioassay records from PubChem BioAssay.
Hits are enriched below; roughly 1.4% of the tested compounds scored in any of these assays.
Rin1-Abl PPI inh – inhibitors of human Rin1-Abl protein interaction; TR-FRET Rin1/Abl binding, biochemical; inhibition, % at 7.35 µM; 0.4% of 360,000 active; AID 588664; in the data active = inhibition above about 5%, passing the limit was not always enough
ATG4B inhibitor – inhibitors of human ATG4B cysteine protease; Q9Y4P1; ATG4B cleavage of LC3-PLA2, NBD-HPC fluorescence, 1 h; inhibition, % at 8.33 µM; 0.51% of 340,000 active; in the data active = inhibition above about 40%
Target sequence (Q9Y4P1 whole entry, looked up): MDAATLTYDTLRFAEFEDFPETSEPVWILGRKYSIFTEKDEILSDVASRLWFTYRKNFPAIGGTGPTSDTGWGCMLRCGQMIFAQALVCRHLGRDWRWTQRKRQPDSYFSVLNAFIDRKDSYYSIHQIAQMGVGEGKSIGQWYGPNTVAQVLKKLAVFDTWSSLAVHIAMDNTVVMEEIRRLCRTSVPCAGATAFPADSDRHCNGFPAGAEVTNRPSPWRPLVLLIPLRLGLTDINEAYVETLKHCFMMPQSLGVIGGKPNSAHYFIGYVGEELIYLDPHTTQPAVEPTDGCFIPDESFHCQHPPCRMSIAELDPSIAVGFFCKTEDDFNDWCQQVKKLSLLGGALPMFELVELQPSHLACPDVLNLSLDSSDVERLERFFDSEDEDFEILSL
UCH37 DUB inh – inhibitors of human deubiquitinating enzyme UCH37 | purified proteasome/UCH37, Ub-AMC cleavage fluorescence | inhibition, % (concentration not given with the values) | 0.33% of 330,000 active;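 active = mean inhibition over replicate wells above about 20%, limit read from the data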
Target sequence (Q9Y5K5 whole entry, looked up): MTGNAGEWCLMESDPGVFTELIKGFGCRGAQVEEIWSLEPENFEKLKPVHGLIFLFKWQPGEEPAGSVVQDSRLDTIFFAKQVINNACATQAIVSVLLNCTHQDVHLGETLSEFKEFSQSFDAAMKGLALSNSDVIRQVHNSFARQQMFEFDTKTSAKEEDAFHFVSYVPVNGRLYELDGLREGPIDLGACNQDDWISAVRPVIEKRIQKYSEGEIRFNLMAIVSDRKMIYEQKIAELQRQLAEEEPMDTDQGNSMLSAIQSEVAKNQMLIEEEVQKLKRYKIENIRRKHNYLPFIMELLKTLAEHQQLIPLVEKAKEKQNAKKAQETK
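Assay system: Proteasome-bound UCH37. Buffer or medium: pH 7.4 Tris-HCl (50 mM) with ovalbumin, ATP-MgCl2, DTT. Incubation: 30 min preincubation with enzyme, 25 min cleavage at room temperature. Measured by: fluorescence, ex 355 nm, em 460 nm. Read-out basis: percent inhibition. Control set: wells without proteasome as full block, compound-free enzyme plus substrate as uninhibited.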
Tb MetRS inh – blocks T. brucei methionyl-tRNA synthetase activity | inhibition, % at 11.9 µM | 0.4% of 360,000 active | purified T. brucei MetRS, ATP depletion, Kinase-Glo luminescence;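 active = inhibition above a per-plate cutoff of the control wells' mean inhibition plus 3 SD, cut at about 5.5% in these data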
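Dosing: 11.9 µM single point; system: parasite MetRS enzyme; technique: luminescence of leftover ATP; times: 15 min enzyme-compound preincubation, 2 h reaction, 10 min detection, 25 °C; replicates: each compound tested once; read-out basis: percent inhibition relative to median high and low control wells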
Rin1-Abl confirm – confirmation of inhibitors of human Rin1-Abl interaction; shares compounds with Rin1-Abl PPI inh; TR-FRET Rin1-Abl binding, purified proteins; inhibition, % at 7.35 µM; 49% of 1,300 active
GFP quench – GFP fluorescence interference artifact. shares compounds with Rin1-Abl PPI inh. inhibitors/quenchers counterscreen. inhibition, % at 6.75 µM. 8.5% of 1,300 active;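 note: ABL1-eGFP fusion protein alone without its partner RIN1-SBP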
GFP quench dose – counter-screen for Rin1-Abl inhibitors: GFP quenchers, dose response; shares compounds with Rin1-Abl PPI inh; GFP fluorescence interference/quenching counterscreen; IC50, µM; 230 tested, under 10 active; AID 602182; call rule not given here;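 note: ABL1-eGFP fusion protein alone without its RIN1 binding partner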
Of the large screens only hits and unclear results are named; the others gave an inactive call (follow-up assays come after a bar, where shown). Cut-off read from the data, not from the text of the source, unless noted: active = inhibition above about 6.5%; inactive = the rest.

CC1(C(=O)Nc2ccc3c(c2)OCO3)Cc2c(-c3cccc(C(N)=O)c3)ccnc2O1 (stereo not given)	Rin1-Abl PPI inh 8.8 (no result: ATG4B inhibitor, UCH37 DUB inh) | Rin1-Abl confirm 7.8 | GFP quench inactive
COc1cccc(C(NC(C)=O)c2ccc3cccnc3c2O)c1 (stereo not given)	Rin1-Abl PPI inh 6.7 (no result: UCH37 DUB inh) | Rin1-Abl confirm 9.6 | GFP quench inactive
CCc1cccc2c(C(=O)COC(=O)c3ccc([N+](=O)[O-])s3)c[nH]c12	none
COc1ccccc1CN1C[C@@H]2C[C@@H](c3ccc4nsnc4c3)N3CCC[C@@]23C1=O	Rin1-Abl PPI inh 22 | Rin1-Abl confirm 25 | GFP quench inactive | GFP quench dose inactive
O=C(Cc1cccc(NC(=O)C2CCCN(C(=O)C3CCCC3)C2)c1)Nc1cccc(C(=O)N2CCOCC2)c1 (stereo not given)	none
CC1=CC(C)(C)[N+](C)(C)c2ccc(C)cc21	Rin1-Abl PPI inh 10 | Rin1-Abl confirm inactive | GFP quench inactive
COc1ccc(-c2oc(=O)c3cc(OC)c(OC)cc3c2C#CCCO)cc1	none (no result: UCH37 DUB inh)
CC(=O)c1ccc(OCC(O)CN2CCN(c3ccccn3)CC2)cc1 (stereo not given)	Rin1-Abl PPI inh 9.3 | Rin1-Abl confirm inactive | GFP quench inactive
COc1ccc(Br)cc1CN(C)C(=O)c1ccccc1OCc1c(C)noc1C	Rin1-Abl PPI inh 9.0 | Rin1-Abl confirm inactive | GFP quench inactive
CC1=NN(c2ccc(C(=O)O)c(N)c2)C(=O)C1	Rin1-Abl PPI inh 12 | Rin1-Abl confirm 7.1 | GFP quench inactive
Cc1occc1C(=O)N/N=C/c1ccc(Cl)c([N+](=O)[O-])c1	none (no result: UCH37 DUB inh)
CC(=O)NC(c1ccc(C)cc1)c1cc(Cl)c2cccnc2c1O (stereo not given)	Rin1-Abl PPI inh 7.0 (no result: UCH37 DUB inh) | Rin1-Abl confirm inactive | GFP quench inactive
Clc1ccc2[nH]c3c(NCC4CCCO4)ncnc3c2c1 (stereo not given)	none (no result: Rin1-Abl PPI inh, ATG4B inhibitor, Tb MetRS inh)
Cc1cc(Cl)ccc1OCC(=O)NCC(=O)NN=Cc1ccco1	none (no result: Rin1-Abl PPI inh, ATG4B inhibitor, Tb MetRS inh)
CN(C)S(=O)(=O)Oc1ccc(Cl)cc1C(=O)Nc1cccc(C(F)(F)F)c1	none
COc1ccc(COc2cccc(C=O)c2)cc1	none
Clc1cc(Br)ccc1OCCOCCN1CCCC1	none
O=C(O)C1=C[C@H](c2coc3ccccc3c2=O)C[C@H](OCCCCO)O1	none
N#Cc1cn(-c2ccccc2)nc1-c1ccco1	none
CC1(C(=O)Nc2ccccc2)Cc2c(-c3cccc(C(N)=O)c3)ccnc2O1 (stereo not given)	Rin1-Abl PPI inh 14 (no result: ATG4B inhibitor, UCH37 DUB inh) | Rin1-Abl confirm 15 | GFP quench inactive
O=C(COc1ccccc1C(=O)N/N=C\c1ccc(O)c(O)c1)N/N=C/c1ccc(O)c(O)c1	Rin1-Abl PPI inh 28 (no result: UCH37 DUB inh) | Rin1-Abl confirm 38 | GFP quench 12
Cc1ccc(Cl)cc1NC(=O)Cn1cccc1	none
Cc1[nH]c(=O)[nH]c1C(=O)CCCCC(=O)O	Rin1-Abl PPI inh 89 | Rin1-Abl confirm 98 | GFP quench inactive | GFP quench dose inactive
O=C(NCCc1ccc(Cl)cc1)C1CC(=O)N(C2CCCC2)C1 (stereo not given)	Rin1-Abl PPI inh 15 | Rin1-Abl confirm inactive | GFP quench inactive
COc1cc2cc(CN(CCc3ccccc3C)C(=S)NCCCN(C)C)c(=O)[nH]c2cc1OC	none
Nc1ccc2nc(CCCCCCc3nc4ccc(N)cc4[nH]3)[nH]c2c1	none
CN(C)C(=O)N1CCC(C(=O)NCc2ccc(F)cc2Cl)CC1	none
COc1cc(C(=S)N2CCCC2)ccc1OC(=O)c1ccc(Cl)cc1[N+](=O)[O-]	none
CC(C)(C)c1ccc(OCc2ccc(C(=O)N/N=C/c3ccc(O)c(O)c3)cc2)cc1	Rin1-Abl PPI inh 8.2 (no result: UCH37 DUB inh) | Rin1-Abl confirm 8.8 | GFP quench inactive
CCOc1ccc2nc(NC(=O)C3CCN(C(=O)c4ccco4)CC3)sc2c1	Rin1-Abl PPI inh 8.0 (no result: UCH37 DUB inh) | Rin1-Abl confirm inactive | GFP quench inactive
COc1cc(Br)c(C(=O)c2nccc3cc(OC)c(OC)cc23)cc1OC	Rin1-Abl PPI inh 6.0 (no result: UCH37 DUB inh) | Rin1-Abl confirm inactive | GFP quench inactive
CCC(CC)CN1CCC(CN2C(=O)C(=O)NC[C@@H]2CC(C)C)CC1	Rin1-Abl PPI inh 19 (no result: ATG4B inhibitor, UCH37 DUB inh) | Rin1-Abl confirm 14 | GFP quench inactive
Cc1c(Cl)cccc1N=C(N)N=C(N)N	Rin1-Abl PPI inh 9.1 | Rin1-Abl confirm inactive | GFP quench inactive
COc1ccc(/C(C)=N/NC(=O)c2nnn(-c3nonc3N)c2-c2ccccc2)cc1	none (no result: UCH37 DUB inh)
CCSc1nnc(NC(=O)CSc2nc3c(c(=O)n2C)SC(C)C3)s1 (stereo not given)	Rin1-Abl PPI inh 9.5 | Rin1-Abl confirm inactive | GFP quench inactive
O=C(O)CC(CCc1ccccc1)OC1OC(CO)C(O)C(O)C1O (stereo not given)	Rin1-Abl PPI inh 30 | Rin1-Abl confirm 26 | GFP quench inactive | GFP quench dose inactive
CC1=NN(c2ccc(Cl)c(C(=O)O)c2)C(=O)C1	Rin1-Abl PPI inh 7.2 | Rin1-Abl confirm inactive | GFP quench inactive
COC(=O)CN1C(=S)N(c2ccc(OC)cc2)C(=O)C1CC(=O)Nc1ccc(F)cc1 (stereo not given)	none
Cc1ccc(-c2nn(-c3ccccc3)cc2C2SCC(=O)N2Cc2ccccc2)o1 (stereo not given)	none
CC1CCN(C(=O)c2ccc(N3CCOCC3)c([N+](=O)[O-])c2)CC1	Rin1-Abl PPI inh 8.9 | Rin1-Abl confirm inactive | GFP quench inactive
CCc1ccc(NC(=O)N2CCC(c3ccccc3)C2)cc1 (stereo not given)	none
COC(=O)c1c[nH]n2c(=O)c(Cl)c(C)nc12	none
CCCCC(=O)C1CCN(Cc2ccccc2)CC1	Rin1-Abl PPI inh 11 | Rin1-Abl confirm 17 | GFP quench inactive | GFP quench dose inactive
Cc1c(Cl)cccc1NC(=O)c1cc(S(=O)(=O)N2CCOCC2)cn1C	Rin1-Abl PPI inh 8.4 | Rin1-Abl confirm inactive | GFP quench inactive
O=C1CCCC(O)=C1N=Nc1ccc(C(=O)O)cc1	Rin1-Abl PPI inh 6.7 | Rin1-Abl confirm inactive | GFP quench inactive
Cc1ccc2nc(N3CCN(S(=O)(=O)c4ccc5c(c4)OCCO5)CC3)c(C#N)cc2c1	none
O=C(C1=COCCO1)N(Cc1nnc(-c2ccccc2Cl)o1)C1CC1	Rin1-Abl PPI inh 8.2 | Rin1-Abl confirm inactive | GFP quench inactive
COc1ccc(OC)c(CN2CCN(S(=O)(=O)c3ccc(NC(C)=O)cc3)CC2)c1	Rin1-Abl PPI inh 10 | Rin1-Abl confirm inactive | GFP quench inactive
